Test results reported in ChEMBL document CHEMBL1132220 (J Med Chem, 1999).
Bridge positions count the residues as written; N and C are the ends. Square brackets hold non-standard residues; d marks the D form. Peptide text beside a SMILES is read from it. Phe(4-Cl) = N[C@@H](Cc1ccc(Cl)cc1)C(=O)O; Phe(4-F) = N[C@@H](Cc1ccc(F)cc1)C(=O)O; 2Nal = N[C@@H](Cc1ccc2ccccc2c1)C(=O)O; 3Pal = N[C@@H](Cc1cccnc1)C(=O)O; Tle = CC(C)(C)[C@H](N)C(=O)O; Nle = CCCC[C@H](N)C(=O)O

Tests used:
Somatostatin receptor = assay: Antagonism of in vitro SRIF inhibition of GH release in rat in vitro pituitary cell assay; type: functional, cell-based; details: pituitary gland cell
Method in brief: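 Dispersed adult male rat anterior pituitary cells (trypsin/DNase), about 200 000 cells/well, cultured 4–5 days at 37 °C. GH measured by double-antibody RIA. IC50 versus SRIF, mean ± SEM of n dose–response curves.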

[1] = target: Somatostatin receptor type 3 (Homo sapiens, UniProt P32745); assay: The compound was tested for binding affinity against human Somatostatin receptor type 3
Method in brief: (§1)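 CHO-K1 cells stably transfected (calcium phosphate) with cloned human sst3 or sst4. Membranes made in ice-cold 50 mM Tris-HCl, resuspended in 10 mM Tris-HCl, then incubated 30 min at 37 °C with 0.05 nM [125I]Tyr11-SRIF in HEPES pH 7.4 with BSA, MgCl2 and protease inhibitors. Filtered on GF/C; nonspecific binding with 1.0 µM SRIF. Mean ± SEM, or one experiment.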

[2] = target: Somatostatin receptor type 5 (Homo sapiens, UniProt P35346); assay: The compound was tested for binding affinity against human Somatostatin receptor type 5
Method in brief: (§2)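 Membranes from CHO-K1 cells transfected with the cloned human receptor. Terminated by filtration on PEI-soaked GF/C filters. Nonspecific binding defined with 1.0 μM SRIF. Mean ± SEM; single values are from one experiment.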

[3] = target: Somatostatin receptor type 1 (Homo sapiens, UniProt P30872); assay: The compound was tested for binding affinity against human Somatostatin receptor type 1; method in brief: as §2
[4] = target: Somatostatin receptor type 2 (Homo sapiens, UniProt P30874); assay: The compound was tested for binding affinity against human Somatostatin receptor type 2
Method in brief: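 Membranes from CHO-K1 cells transfected with the cloned human sst2. Incubated 30 min at 37 °C with 0.05 nM [125I]MK-678 in HEPES pH 7.4 with BSA, MgCl2, Trasylol, bacitracin and PMSF. Filtration on PEI-soaked GF/C filters. Nonspecific binding defined with 1.0 μM SRIF. Mean ± SEM; single values are from one experiment.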

[5] = target: Somatostatin receptor type 4 (Homo sapiens, UniProt P31391); assay: The compound was tested for binding affinity against human Somatostatin receptor type 4; method in brief: as §1
Chain of Somatostatin receptor type 4 (P31391 whole entry): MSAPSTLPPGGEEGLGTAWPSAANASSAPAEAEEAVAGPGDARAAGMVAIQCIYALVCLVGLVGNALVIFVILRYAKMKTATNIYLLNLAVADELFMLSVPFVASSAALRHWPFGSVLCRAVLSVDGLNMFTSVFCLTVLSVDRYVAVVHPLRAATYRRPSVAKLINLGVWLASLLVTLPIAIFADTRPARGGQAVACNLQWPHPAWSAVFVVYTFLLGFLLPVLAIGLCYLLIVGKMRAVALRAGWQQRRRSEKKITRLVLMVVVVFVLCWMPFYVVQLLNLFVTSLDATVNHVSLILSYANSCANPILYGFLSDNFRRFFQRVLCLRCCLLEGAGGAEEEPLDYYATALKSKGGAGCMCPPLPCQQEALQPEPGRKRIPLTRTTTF

Chain of Somatostatin receptor type 1 (P30872 whole entry): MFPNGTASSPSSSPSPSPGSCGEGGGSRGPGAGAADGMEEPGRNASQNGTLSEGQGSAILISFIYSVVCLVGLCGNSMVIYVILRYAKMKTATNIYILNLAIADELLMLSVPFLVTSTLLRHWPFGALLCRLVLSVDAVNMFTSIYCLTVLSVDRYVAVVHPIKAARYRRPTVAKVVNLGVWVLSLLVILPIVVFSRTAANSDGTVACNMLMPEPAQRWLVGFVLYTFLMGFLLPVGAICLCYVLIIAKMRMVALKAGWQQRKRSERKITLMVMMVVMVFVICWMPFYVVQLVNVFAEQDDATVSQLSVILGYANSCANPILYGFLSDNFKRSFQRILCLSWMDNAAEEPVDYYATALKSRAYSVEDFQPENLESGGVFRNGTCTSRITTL
Chain of Somatostatin receptor type 5 (P35346 whole entry): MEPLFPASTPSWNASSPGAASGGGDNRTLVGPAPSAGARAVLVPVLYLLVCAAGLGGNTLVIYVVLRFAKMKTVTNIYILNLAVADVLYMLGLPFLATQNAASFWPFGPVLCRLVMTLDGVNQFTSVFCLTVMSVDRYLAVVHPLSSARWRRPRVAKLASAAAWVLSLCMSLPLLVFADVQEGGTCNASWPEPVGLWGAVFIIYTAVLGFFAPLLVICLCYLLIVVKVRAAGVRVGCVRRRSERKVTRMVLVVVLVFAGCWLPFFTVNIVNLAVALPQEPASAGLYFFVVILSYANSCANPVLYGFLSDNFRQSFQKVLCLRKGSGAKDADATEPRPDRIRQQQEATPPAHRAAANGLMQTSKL
Chain of Somatostatin receptor type 3 (P32745 whole entry): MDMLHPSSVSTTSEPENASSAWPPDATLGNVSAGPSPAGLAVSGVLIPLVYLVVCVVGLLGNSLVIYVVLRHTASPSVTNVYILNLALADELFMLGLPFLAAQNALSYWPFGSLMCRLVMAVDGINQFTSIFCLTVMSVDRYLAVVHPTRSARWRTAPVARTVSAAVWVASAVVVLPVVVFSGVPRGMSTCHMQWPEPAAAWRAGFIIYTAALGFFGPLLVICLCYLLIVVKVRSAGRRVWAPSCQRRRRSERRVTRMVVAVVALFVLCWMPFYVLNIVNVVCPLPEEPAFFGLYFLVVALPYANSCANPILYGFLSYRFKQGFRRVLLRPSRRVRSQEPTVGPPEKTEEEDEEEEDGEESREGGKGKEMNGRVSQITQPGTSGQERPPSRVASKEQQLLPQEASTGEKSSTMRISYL
Chain of Somatostatin receptor type 2 (P30874 whole entry): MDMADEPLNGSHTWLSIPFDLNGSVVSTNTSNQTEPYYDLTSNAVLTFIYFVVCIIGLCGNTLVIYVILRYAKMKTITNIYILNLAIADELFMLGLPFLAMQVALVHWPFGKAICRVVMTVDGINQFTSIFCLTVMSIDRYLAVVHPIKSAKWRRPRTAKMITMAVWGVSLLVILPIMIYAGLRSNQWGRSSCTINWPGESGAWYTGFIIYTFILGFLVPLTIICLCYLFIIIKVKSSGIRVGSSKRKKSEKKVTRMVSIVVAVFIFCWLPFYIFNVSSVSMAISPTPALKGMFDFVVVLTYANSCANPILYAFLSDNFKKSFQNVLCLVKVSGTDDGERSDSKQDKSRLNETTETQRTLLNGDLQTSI

Row | SMILES | IC50 (Somatostatin receptor) | Ki [1] | Ki [2] | Ki [3] | Ki [4] | Ki [5]
1 | CC(C)[C@H]1NC(=O)[C@H](CCCCN)NC(=O)[C@@H](Cc2c[nH]c3ccccc23)NC(=O)[C@H](Cc2cccnc2)NC(=O)[C@@H](NC(=O)[C@H](N)Cc2ccc(F)cc2)CSSC[C@H](C(=O)N[C@H](Cc2ccc(F)cc2)C(N)=O)NC1=O | 74 nM | – | – | – | – | –
2 | CC(C)[C@H]1NC(=O)[C@H](CCCCN)NC(=O)[C@@H](Cc2c[nH]c3ccccc23)NC(=O)[C@H](Cc2cccnc2)NC(=O)[C@@H](NC(=O)[C@@H](N)Cc2c(F)c(F)c(F)c(F)c2F)CSSC[C@H](C(=O)N[C@@H](Cc2c(F)c(F)c(F)c(F)c2F)C(N)=O)NC1=O | 292 nM | – | – | – | – | –
3 | CC(C)[C@@H]1NC(=O)[C@H](CCCCN)NC(=O)[C@@H](Cc2c[nH]c3ccccc23)NC(=O)[C@H](Cc2cccnc2)NC(=O)[C@H](NC(=O)[C@@H](N)Cc2ccc(F)cc2)CSSC[C@@H](C(=O)N[C@@H](Cc2ccc(F)cc2)C(N)=O)NC1=O | – | 120 nM | 369 nM | 435 nM | 20 nM | > 1000 nM
4 | CC(C)[C@@H]1NC(=O)[C@H](CCCCN)NC(=O)[C@@H](Cc2c[nH]c3ccccc23)NC(=O)[C@H](Cc2cccnc2)NC(=O)[C@H](NC(=O)[C@@H](N)Cc2c(F)c(F)c(F)c(F)c2F)CSSC[C@@H](C(=O)N[C@@H](Cc2c(F)c(F)c(F)c(F)c2F)C(N)=O)NC1=O | – | 111 nM | 960 nM | 525 nM | 633 nM | 176 nM
5 | CC(C)[C@H]1NC(=O)[C@H](CCCCN)NC(=O)[C@@H](Cc2c[nH]c3ccccc23)NC(=O)[C@H](Cc2c[nH]cn2)NC(=O)C(NC(=O)[C@@H](N)Cc2ccccc2F)CSSCC(C(=O)N[C@@H](Cc2ccccc2F)C(N)=O)NC1=O (stereo in doubt) | – | 382 nM | 972 nM | 37 nM | 176 nM | > 1000 nM
6 | CC(C)[C@@H]1NC(=O)[C@H](CCCCN)NC(=O)[C@@H](Cc2c[nH]c3ccccc23)NC(=O)[C@H](Cc2cccnc2)NC(=O)[C@H](NC(=O)[C@@H](N)Cc2cccc(F)c2)CSSC[C@@H](C(=O)N[C@@H](Cc2cccc(F)c2)C(N)=O)NC1=O | – | 495 nM | 748 nM | 82 nM | 117 nM | > 1000 nM
7 | CC(C)[C@@H]1NC(=O)[C@H](CCCCN)NC(=O)[C@@H](Cc2c[nH]c3ccccc23)NC(=O)[C@H](Cc2cccnc2)NC(=O)[C@H](NC(=O)[C@@H](N)Cc2ccc(Br)cc2)CSSC[C@@H](C(=O)N[C@@H](Cc2ccc(Br)cc2)C(N)=O)NC1=O | – | 57 nM | 66 nM | 374 nM | 16 nM | 3310 nM
8 | CC(C)[C@@H]1NC(=O)[C@H](CCCCN)NC(=O)[C@@H](Cc2c[nH]c3ccccc23)NC(=O)[C@H](Cc2cccnc2)NC(=O)[C@H](NC(=O)[C@@H](N)Cc2ccc(I)cc2)CSSC[C@@H](C(=O)N[C@@H](Cc2ccc(I)cc2)C(N)=O)NC1=O | – | 18 nM | 48 nM | 575 nM | 32 nM | 436 nM
9 | CC(C)[C@@H]1NC(=O)[C@H](CCCCN)NC(=O)[C@@H](Cc2c[nH]c3ccccc23)NC(=O)[C@H](Cc2cccnc2)NC(=O)[C@H](NC(=O)[C@@H](N)Cc2ccccc2F)CSSC[C@@H](C(=O)N[C@@H](Cc2ccccc2F)C(N)=O)NC1=O | – | 385 nM | 1580 nM | 186 nM | 241 nM | > 1000 nM
10 | CC(C)[C@@H]1NC(=O)[C@H](CCCCN)NC(=O)[C@@H](Cc2c[nH]c3ccccc23)NC(=O)[C@H](Cc2cccnc2)NC(=O)[C@H](NC(=O)[C@@H](N)Cc2ccc3ccccc3c2)CSSC[C@@H](C(=O)N[C@H](C(N)=O)C(c2ccccc2)c2ccccc2)NC1=O | – | 1600 nM | 725 nM | > 1000 nM | 37 nM | > 1000 nM
11 | CC(C)[C@H]1NC(=O)[C@H](CCCCN)NC(=O)[C@@H](Cc2c[nH]c3ccccc23)NC(=O)[C@H](Cc2c[nH]cn2)NC(=O)C(NC(=O)[C@@H](N)Cc2ccc(F)cc2)CSSCC(C(=O)N[C@@H](Cc2ccc(F)cc2)C(N)=O)NC1=O (stereo in doubt) | – | 269 nM | 173 nM | 1950 nM | 31 nM | 847 nM

More lines, now with the values ahead:

Row | IC50 (Somatostatin receptor) | Ki [1] | Ki [2] | Ki [3] | Ki [4] | Ki [5] | SMILES
12 | 125 nM | – | – | – | – | – | CC(C)(C)C[C@@H]1NC(=O)[C@H](CCCCN)NC(=O)[C@@H](Cc2c[nH]c3ccccc23)NC(=O)[C@H](Cc2cccnc2)NC(=O)C(NC(=O)[C@@H](N)Cc2ccc(Cl)cc2)CSSCC(C(=O)N[C@@H](Cc2ccc3ccccc3c2)C(N)=O)NC1=O (stereo in doubt)
13 | 3 nM | – | – | – | – | – | CC(C)[C@H]1NC(=O)[C@H](CCCCN)NC(=O)[C@@H](Cc2c[nH]c3ccccc23)NC(=O)[C@H](Cc2cccnc2)NC(=O)[C@@H](NC(=O)[C@@H](N)Cc2ccc(Cl)cc2)CSSC[C@H](C(=O)N[C@@H](Cc2ccc(Cl)cc2)C(N)=O)NC1=O
14 | 48 nM | – | – | – | – | – | CC(C)C[C@@H]1NC(=O)[C@H](CCCCN)NC(=O)[C@@H](Cc2c[nH]c3ccccc23)NC(=O)[C@H](Cc2cccnc2)NC(=O)[C@@H](NC(=O)[C@@H](N)Cc2ccc3ccccc3c2)CSSC[C@@H](C(=O)N[C@@H](Cc2ccc3ccccc3c2)C(N)=O)NC1=O
15 | – | 100 nM | 520 nM | > 1000 nM | 12 nM | 895 nM | CC(C)(C)[C@@H]1NC(=O)[C@H](CCCCN)NC(=O)[C@@H](Cc2c[nH]c3ccccc23)NC(=O)[C@H](Cc2cccnc2)NC(=O)[C@H](NC(=O)[C@@H](N)Cc2ccc(Cl)cc2)CSSC[C@@H](C(=O)N[C@@H](Cc2ccc3ccccc3c2)C(N)=O)NC1=O (H-[Phe(4-Cl)][dC][3Pal][dW]K[Tle]C[2Nal]-NH2; disulfide 2-7)
16 | – | 152 nM | 847 nM | 172 nM | > 1000 nM | 1040 nM | CC[C@H](C)[C@@H]1NC(=O)[C@H](CCCCN)NC(=O)[C@@H](Cc2c[nH]c3ccccc23)NC(=O)[C@H](Cc2cccnc2)NC(=O)[C@H](NC(=O)[C@@H](N)Cc2ccc3ccccc3c2)CSSC[C@@H](C(=O)N[C@@H](Cc2ccc3ccccc3c2)C(N)=O)NC1=O (H-[2Nal][dC][3Pal][dW]KIC[2Nal]-NH2; disulfide 2-7)
17 | – | 126 nM | 814 nM | 845 nM | 76 nM | 672 nM | CCCC[C@@H]1NC(=O)[C@H](CCCCN)NC(=O)[C@@H](Cc2c[nH]c3ccccc23)NC(=O)[C@H](Cc2cccnc2)NC(=O)[C@H](NC(=O)[C@@H](N)Cc2ccc3ccccc3c2)CSSC[C@@H](C(=O)N[C@@H](Cc2ccc3ccccc3c2)C(N)=O)NC1=O (H-[2Nal][dC][3Pal][dW]K[Nle]C[2Nal]-NH2; disulfide 2-7)
18 | – | 53 nM | 70 nM | 1030 nM | 14 nM | > 1000 nM | C[C@@H](O)[C@@H]1NC(=O)[C@H](CCCCN)NC(=O)[C@@H](Cc2c[nH]c3ccccc23)NC(=O)[C@@H](Cc2ccccn2)NC(=O)C(NC(=O)[C@@H](N)Cc2ccc(Cl)cc2)CSSCC(C(=O)N[C@@H](Cc2ccc3ccccc3c2)C(N)=O)NC1=O (stereo in doubt)
19 | – | 51 nM | 139 nM | > 1000 nM | 32 nM | 301 nM | CC(C)[C@@H]1NC(=O)[C@H](CCCCN)NC(=O)[C@@H](Cc2c[nH]c3ccccc23)NC(=O)[C@H](Cc2cccnc2)NC(=O)[C@H](NC(=O)[C@@H](N)Cc2ccc(Cl)cc2)CSSC[C@@H](C(=O)N[C@@H](Cc2ccc(Cl)cc2)C(N)=O)NC1=O
20 | – | 379 nM | 1860 nM | 1200 nM | 203 nM | > 1000 nM | C[C@@H]1NC(=O)[C@H](CCCCN)NC(=O)[C@@H](Cc2c[nH]c3ccccc23)NC(=O)[C@H](Cc2cccnc2)NC(=O)[C@H](NC(=O)[C@@H](N)Cc2ccc3ccccc3c2)CSSC[C@@H](C(=O)N[C@@H](Cc2ccc3ccccc3c2)C(N)=O)NC1=O
21 | – | 231 nM | 535 nM | > 1000 nM | 26 nM | > 1000 nM | CC(C)(C)[C@@H]1NC(=O)[C@H](CCCCN)NC(=O)[C@@H](Cc2c[nH]c3ccccc23)NC(=O)[C@H](Cc2cccnc2)NC(=O)[C@H](NC(=O)[C@@H](N)Cc2ccc(F)cc2)CSSC[C@@H](C(=O)N[C@@H](Cc2ccc3ccccc3c2)C(N)=O)NC1=O (H-[Phe(4-F)][dC][3Pal][dW]K[Tle]C[2Nal]-NH2; disulfide 2-7)
22 | – | 243 nM | 968 nM | 415 nM | 543 nM | 728 nM | CC(C)C[C@@H]1NC(=O)[C@H](CCCCN)NC(=O)[C@@H](Cc2c[nH]c3ccccc23)NC(=O)[C@H](Cc2cccnc2)NC(=O)[C@H](NC(=O)[C@@H](N)Cc2ccc3ccccc3c2)CSSC[C@@H](C(=O)N[C@@H](Cc2ccc3ccccc3c2)C(N)=O)NC1=O
23 | – | 210 nM | 2250 nM | > 1000 nM | 84 nM | > 1000 nM | CC(C)(C)[C@@H]1NC(=O)[C@H](CCCCN)NC(=O)[C@@H](Cc2c[nH]c3ccccc23)NC(=O)[C@H](Cc2cccnc2)NC(=O)[C@H](NC(=O)[C@@H](N)Cc2c[nH]c3ccccc23)CSSC[C@@H](C(=O)N[C@@H](Cc2ccc3ccccc3c2)C(N)=O)NC1=O (H-W[dC][3Pal][dW]K[Tle]C[2Nal]-NH2; disulfide 2-7)
